Laboratory results published in ChEMBL document CHEMBL1154833, “Curcuminoid analogs with potent activity against Trypanosoma and Leishmania species” (Eur J Med Chem, 2010).

How the values were obtained:
[1] = system: Trypanosoma brucei brucei; assay: Antitrypanosomal activity against diminazene-resistant Trypanosoma brucei brucei deltaTbat1-KO after 48 hrs by alamar blue assay; assay type: functional, organism-based
[2] = system: Trypanosoma brucei brucei; assay: Selectivity ratio of EC50 for Trypanosoma brucei brucei B48 to EC50 for Trypanosoma brucei brucei 427; assay type: functional
Procedure, shortened: (§1)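 T. b. brucei bloodstream forms (strain 427, its ΔTbAT1 clone, and the pentamidine-adapted B48 line derived from it) cultured in HMI9 with 10% FBS at 37 °C under CO2. EC50 for each line from the Alamar Blue fluorescence assay with sigmoid fitting, and the ratio taken between lines.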

Leishmania mexicana = assay: Antileishmanial activity against Leishmania mexicana MNYC/BZ/62/M379 amastigotes after 48 hrs by alamar blue assay; assay type: functional, organism-based; conditions: Leishmania mexicana, MNYC/BZ/62/M379, 48 h; read-out: EC50
Procedure, shortened: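 Axenic L. mexicana MNYC/BZ/62/M379 amastigotes kept at 33 °C under CO2 in Schneider's Drosophila medium with 20% FBS and 0.3% gentamycin. Alamar Blue fluorescence read-out.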

[3] = system: Trypanosoma brucei brucei; assay: Antitrypanosomal activity against Trypanosoma brucei brucei 427 after 48 hrs by alamar blue assay; assay type: functional, organism-based; conditions: Trypanosoma brucei, 427, 48 h; read-out: EC50
HEK293 = assay: Cytotoxicity against HEK293 cells after 16 hrs by alamar blue assay; assay type: cell-based, Homo sapiens; conditions: Homo sapiens, HEK293, 16 h; read-out: EC50
Procedure, shortened: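 HEK293T cells grown in DMEM-based medium with 10% newborn bovine serum at 37 °C, 5% CO2. Doubling dilutions of compound added for 16 h, then resazurin added. Fluorescence read at emission 590 nm after a further 24 h.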

[4] = system: Trypanosoma brucei brucei; assay: Antitrypanosomal activity against multidrug-resistant Trypanosoma brucei brucei B48 after 48 hrs by alamar blue assay; assay type: functional, organism-based; conditions: B48, 48 h
Trypanosoma evansi = assay: Antitrypanosomal activity against Trypanosoma evansi ITMAV170475 after 48 hrs by alamar blue assay; assay type: functional, organism-based; conditions: ITMAV170475, 48 h
Procedure, shortened: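 Culture-adapted T. evansi ITMAV170475 seeded at 1.5 ×10⁵ trypanosomes/ml in HMI9/20% FBS. Exposed to compound for 48 h, then incubated with Alamar Blue for 24 h, all at 37 °C under CO2. Assay validated against hemocytometer cell counts. EC50 from a variable-slope sigmoid fit.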

Leishmania major = assay: Antileishmanial activity against Leishmania major Friedlin promastigotes after 48 hrs by alamar blue assay; assay type: functional, organism-based; conditions: Leishmania major, Friedlin, 48 h; read-out: EC50
Procedure, shortened: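 L. major Friedlin promastigotes grown in HOMEM with 10% FBS at 25 °C. Alamar Blue fluorescence assay in 96-well plates. 3–6 independent experiments unless noted.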

[5] = system: Trypanosoma brucei brucei; assay: Selectivity ratio of EC50 for Trypanosoma brucei brucei 427 to EC50 for Trypanosoma brucei brucei deltaTbat1-KO; assay type: functional; procedure, shortened: as §1
[6] = system: Trypanosoma brucei brucei; assay: Antitrypanosomal activity against Trypanosoma brucei brucei GUTat 3.1; assay type: functional, organism-based
[7] = Selectivity index, ratio of EC50 for HEK cells to EC50 for Trypanosoma brucei brucei 427; assay type: toxicity, cell-based, HEK293; conditions: human, HEK cells versus Trypanosoma brucei brucei 427; read-out: Ratio EC50
[8] = Selectivity index, ratio of EC50 for HEK cells to EC50 for Trypanosoma brucei brucei B48; assay type: toxicity, cell-based, HEK293; conditions: human, HEK cells versus Trypanosoma brucei brucei B48; read-out: Ratio EC50
[9] = Selectivity index, ratio of EC50 for HEK cells to EC50 for Leishmania major Friedlin promastigotes; assay type: toxicity, cell-based, HEK293; conditions: human, HEK cells versus Leishmania major Friedlin promastigotes; read-out: Ratio EC50
Procedure, shortened: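 Ratio of HEK EC50 to parasite EC50. For HEK293T cells in DMEM with 10% newborn bovine serum at 37 °C and 5% CO2, doubling dilutions of compound were added for 16 h, then Alamar Blue, and fluorescence (em 590 nm) was read after another 24 h. L. major Friedlin promastigotes were grown in HOMEM with 10% FBS at 25 °C and tested by Alamar Blue. EC50 values came from sigmoid non-linear regression.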

[10] = system: Trypanosoma brucei brucei; assay: Selectivity ratio of EC50 for Trypanosoma brucei brucei 427 to EC50 for Trypanosoma brucei brucei B48; assay type: functional; procedure, shortened: as §1

Compound	EC50 [1]	Ratio EC50 [2]	EC50 (Leishmania mexicana)	EC50 [3]	EC50 (HEK293)	EC50 [4]	EC50 (Trypanosoma evansi)	EC50 (Leishmania major)	Ratio EC50 [5]	EC50 [6]	selectivity ratio [7]	selectivity ratio [8]	selectivity ratio [9]	Ratio EC50 [10]
C=CCOc1ccc(/C=C/C(=O)CC(=O)/C=C/c2ccc(O)c(OC)c2)cc1OC	2.2 µM	5	12 µM	2.4 µM	270 µM	12 µM	1.6 µM	5.7 µM	–	–	–	–	–	–
C=CCOc1ccc(/C=C/C(=O)CC(=O)/C=C/c2ccc(OCC=C)c(OC)c2)cc1OC	1.9 µM	3.6	> 100 µM	1.6 µM	> 500 µM	5.8 µM	5.6 µM	25 µM	–	–	–	–	–	–
COc1cc(/C=C/C(=O)CC(=O)/C=C/c2ccc(O)c(O)c2)ccc1O	1.1 µM	3.1	3.2 µM	0.87 µM	36 µM	2.7 µM	1.1 µM	4.3 µM	–	–	–	–	–	–
O=C(/C=C/c1ccc(O)cc1)CC(=O)/C=C/c1ccc(O)c(O)c1	1.8 µM	–	21 µM	0.65 µM	30 µM	1 µM	–	22 µM	2.7	–	–	–	–	–
COc1cc(/C=C/C(=O)CC(=O)/C=C/c2ccc(O)c(OC)c2)ccc1O [CURCUMIN]	4.7 µM	–	16 µM	2.5 µM	37 µM	2.9 µM	2 µM	33 µM	–	4.8 µM	–	–	–	–
COc1cc(CC/C=C/C(=O)CCc2ccc(O)c(OC)c2)ccc1O	0.082 µM	–	17 µM	0.053 µM	24 µM	0.023 µM	0.17 µM	8.9 µM	–	–	453	> 1000	–	–
COc1cc(CC/C=C/C(O)CCc2ccc(O)c(OC)c2)ccc1O (configuration not stated)	42 µM	–	64 µM	40 µM	130 µM	6.3 µM	–	50 µM	–	–	3	–	–	–
COc1ccc(/C=C/C(=O)CC(=O)/C=C/c2ccc(OC)c(OC)c2)cc1OC [TETRAMETHOXYCURCUMIN]	0.62 µM	–	10 µM	0.45 µM	200 µM	0.77 µM	–	2.8 µM	–	–	–	–	70	–
COc1ccc(CC/C=C/C(=O)CCc2ccc(OC)c(OC)c2)cc1OC	1.6 µM	–	28 µM	1.9 µM	26 µM	0.023 µM	–	12 µM	–	–	–	–	–	83
CC(=O)NCC(=O)O.N=C(N)c1ccc(/N=N/Nc2ccc(C(=N)N)cc2)cc1 [DIMINAZEN ACETURATE]	–	–	–	–	–	–	–	–	20	–	–	–	–	–
COc1cc(/C=C/C(=O)CC(=O)/C=C/c2ccc(OCC=C(C)C)c(OC)c2)ccc1OCC=C(C)C	1.6 µM	–	27 µM	1.2 µM	> 1000 µM	1.3 µM	–	> 100 µM	–	–	> 1000	–	–	–
